Screening data as filed in PubChem BioAssay.
CSC inhib: blocks cancer stem cells | cancer stem cell-like cells viability, luminescence | AID 2717 | inhibition, % at 7.5 µM | actives 1.1% (n = 300,000); in the data active = inhibition above about 75%; tested in HMLE shEcad cells
Mdm2 MdmX PPI: inhibitors of human Mdm2/MdmX interaction. O15151+Q00987. SaOS-2 split-luciferase Mdm2/MdmX complementation, luminescence. inhibition, % at 8 µM. actives 3% (n = 330,000);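 active = inhibition of at least 50% at 8 µM in the primary screen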
Target sequence (O15151 whole entry, looked up): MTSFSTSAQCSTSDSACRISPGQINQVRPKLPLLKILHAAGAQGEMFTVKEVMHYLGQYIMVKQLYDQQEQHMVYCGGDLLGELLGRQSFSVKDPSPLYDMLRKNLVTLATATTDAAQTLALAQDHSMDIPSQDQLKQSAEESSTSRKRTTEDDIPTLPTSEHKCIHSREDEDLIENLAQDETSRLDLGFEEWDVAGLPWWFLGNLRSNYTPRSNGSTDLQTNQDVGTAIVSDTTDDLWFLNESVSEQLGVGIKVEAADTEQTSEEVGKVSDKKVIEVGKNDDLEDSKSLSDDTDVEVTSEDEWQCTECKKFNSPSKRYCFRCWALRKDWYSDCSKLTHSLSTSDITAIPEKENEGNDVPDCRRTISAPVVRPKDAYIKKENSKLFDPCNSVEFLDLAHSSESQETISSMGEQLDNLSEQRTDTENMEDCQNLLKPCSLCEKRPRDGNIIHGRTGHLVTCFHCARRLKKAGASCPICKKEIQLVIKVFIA
Target sequence (Q00987 whole entry, looked up): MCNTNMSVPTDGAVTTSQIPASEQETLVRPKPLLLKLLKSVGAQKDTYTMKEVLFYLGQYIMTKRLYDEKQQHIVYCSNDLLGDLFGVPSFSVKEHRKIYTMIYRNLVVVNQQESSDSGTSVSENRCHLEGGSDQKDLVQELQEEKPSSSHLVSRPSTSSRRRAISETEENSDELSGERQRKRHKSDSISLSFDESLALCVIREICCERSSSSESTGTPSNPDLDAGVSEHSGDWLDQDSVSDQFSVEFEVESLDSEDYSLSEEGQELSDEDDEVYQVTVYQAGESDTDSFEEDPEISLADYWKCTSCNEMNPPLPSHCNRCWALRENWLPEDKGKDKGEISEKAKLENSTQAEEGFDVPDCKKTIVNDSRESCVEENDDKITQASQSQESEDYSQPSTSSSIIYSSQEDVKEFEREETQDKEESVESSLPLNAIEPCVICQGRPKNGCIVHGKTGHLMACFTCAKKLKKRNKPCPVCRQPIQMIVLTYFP
Beta apoptosis: beta cell apoptosis inhibition; INS-1E cytokine-induced death, ATP luminescence, 48 h; percent of positive-control rescue, neutral wells zero; protection from apoptosis, % (test concentration not listed); actives 0.8% (n = 300,000);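 active = Every replicate reaches about 75%, or at least half do and their mean reaches it too, limit read from the data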;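 also: 0% = cytokine-treated negative control wells and 100% = positive control rescue; higher means more ATP so stronger rescue from cytokine killing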
UPR CHOP act: activators of apoptotic arm of unfolded protein response (CHOP); CHO-CHOP luciferase reporter, UPR activation, luminescence; percent of tunicamycin response over DMSO baseline; activation, % at 10 µM; actives 0.34% (n = 330,000); AID 449763;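 active = at 10 µM dose, activation of 40% or more, normalized to positive control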;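 also: 100% = tunicamycin at 10 µg/mL and 0% = DMSO alone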
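System: CHO-CHOP luciferase reporter cell line; amount: 500 cells/well; buffer or medium: F12 medium containing 10% fetal bovine serum; incubation: 6 h compound exposure at 37 °C after overnight seeding; measured by: luciferase luminescence after 10 min with Steady-Glo reagent; evaluation: % reporter activation, DMSO baseline versus tunicamycin full activation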
SKKanGAS inh: blocks kanamycin growth of S. pyogenes SKKanGAS strain; inhibition, % at 7.5 µM; actives 1.3% (n = 300,000); AID 1662; BacTiter-Glo, 6 h;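 active = mean replicate score, as percent of positive control median, at least 50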;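 also: strain carries kanamycin resistance gene driven by streptokinase promoter and grows in 40 µg/ml kanamycin; loss of luminescence reflects streptokinase promoter inhibition or plain growth inhibition; 0% = median of DMSO wells and 100% = positive control at its reference dose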
UPR XBP1 act: activators of adaptive arm of unfolded protein response (XBP1); activation, % at 20 µM; AID 463104; CHO-XBP1 luciferase reporter, IRE1-XBP1 UPR activation, luminescence; percent of tunicamycin response, DMSO as zero; actives 0.33% (n = 330,000);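 active = versus positive control, 20 µM dose yields 30% or more activation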;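 also: 100% = tunicamycin at 10 µg/mL and 0% = DMSO only wells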
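assay system = CHO-XBP1 luciferase reporter cells | amount = 1000 cells/well | buffer or medium = F12 plus 10% FBS | compound dosing = single point, 20 µM final compound, 1% DMSO | incubation = 16-18 h cell attachment at 37 °C, then 6 h compound exposure | detection = Steady-Glo luminescence read | controls = tunicamycin 10 µg/mL and vehicle-only wells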
Mdm2-MdmX conf: human Mdm2/MdmX binding inhibition, confirmed | inhibition, % at 8 µM | luminescent assay | AID 489028 | shares compounds with Mdm2 MdmX PPI | actives 55% (n = 10,000); in the data active = inhibition above about 40%
FLuc counter: full-length luciferase inhibition in Mdm2/MdmX counter-screen. AID 504607. inhibition, % at 8 µM. SaOS-2 full-length luciferase counterscreen, luminescence. actives 77% (n = 6,200). shares compounds with Mdm2 MdmX PPI;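 active = mean inhibition at 8 µM reaching about 37%, which flags the compound as non-specific, limit read from the data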;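 also: p53-null SaOS-2 cells with luciferase driven by a doxycycline-inducible promoter; compound on cells about two nights before reading with doxycycline added after day one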
* marks the source's active call; other numbers are inactive results; · = no result given. The list is not random: actives were taken first. Their share in the collection is about 4.8%.

SMILES	CSC inhib	Mdm2 MdmX PPI	Beta apoptosis	UPR CHOP act	SKKanGAS inh	UPR XBP1 act	Mdm2-MdmX conf	FLuc counter
COCCNc1nc(N)c([N+](=O)[O-])c(NC2CCCCC2)n1	-8.6	0.5	-4.7	-1.4	-8.5	12.4	·	·
Cc1ccc(C(O)(c2ccccc2)c2ccccc2C(C)N(C)C)c(C)c1 (stereo not drawn)	21.5	62.3*	-12.6	-0.5	3.3	0.5	24.9	·
COc1nnc(-c2ccc(N3CCCCC3)c(NC(=O)C3CCCCC3)c2)c2ccccc12	32.7	89.5*	78.7*	11.2	15.5	-1.8	28.9	·
O=C(C[C@H]1C[C@H](C(=O)N2CCOCC2)[C@@]2(CCC3CCCC3)c3[nH]c4ccc(Cl)cc4c3CCN2C1=O)NCC12CC3CC(CC(C3)C1)C2	·	84.0*	·	24.0	·	13.3	69.5*	20.9
O=C(NNC(=O)C1CCN(S(=O)(=O)c2c(Cl)cccc2Cl)CC1)c1ccccc1O	-5.7	56.2*	18.6	-1.9	2.5	-2.7	54.0*	53.7*
COc1ccc(Nc2nc(Nc3ccc(OC)cc3)nc(SC3=NCCS3)n2)cc1	-18.8	74.4*	4.0	1.9	34.8	-1.4	-7.6	·
Cc1cc(C)n(-c2ccc(NC(=O)C3CCCCN3C(=O)c3sccc3C)cc2)n1 (stereo not drawn)	1.8	-11.2	·	2.3	0.2	-2.2	·	·
COc1ccc(Cl)cc1NC(=O)CN(C)C(=O)c1cc(-c2ccncc2)nc2ccccc12	18.8	33.5	6.8	-0.5	-8.7	0.2	·	·
CCOC(=O)C1(Cc2ccccc2C(F)(F)F)CCN(C2CCN(C(C)C)CC2)CC1	23.5	73.0*	9.0	2.1	2.5	1.3	59.1*	54.4*
O=S(=O)(c1ccc(S(=O)(=O)N2CCCC2)cc1)N1CCCCC1	-9.2	0.9	-3.3	0.9	0.1	6.8	·	·
CCOC(=O)C(C(=O)OCC)c1cc(Br)c2noc3c2c1C(=O)c1ccccc1-3	116.9*	100.3*	32.8	-6.7	91.0*	-11.2	95.2*	1.1
COc1ccc(-n2nnnc2CNC(=O)C(=O)c2c[nH]c3ccccc23)cc1	-2.4	-2.7	·	0.6	-4.2	4.1	·	·
CN1CCN(c2ccc([N+](=O)[O-])cc2C(=O)c2ccc(Cl)cc2)CC1	-3.7	50.5*	18.1	-1.8	5.0	-0.4	61.2*	56.5*
CC(C)COc1ccc(C(=O)Nc2ccc(NC(=O)c3ccco3)c(Cl)c2)cc1	·	59.7*	10.0	-1.5	4.2	5.7	10.3	·
Cc1ccc2oc(C(F)(F)C(F)F)cc(=O)c2c1	-11.8	24.8	-5.6	1.1	-14.0	0.8	·	·
CC1CN(S(=O)(=O)c2cccc(C(=O)NCc3ccco3)c2)CC(C)O1 (stereo not drawn)	·	15.5	-0.6	-2.2	·	-1.4	·	·
CCN(CC)C(=O)c1[nH]cnc1C(=O)N[C@H](C)c1ccccc1	7.2	2.3	-8.1	-2.5	·	-2.6	·	·
CCCn1c(=O)c2c(nc3n2CCCN3CCc2ccccc2)n(C)c1=O	12.7	5.8	5.2	0.5	-0.5	-5.8	·	·
O=C(CSc1nnc(CNC(=O)c2ccccc2F)o1)NC1CCCCC1	-20.5	8.9	-8.1	2.7	1.6	-4.9	·	·
COc1ccc(-c2csc(/C(C#N)=C\c3ccc(O)c([N+](=O)[O-])c3)n2)cc1OC	44.7	53.2*	19.9	1.3	94.7*	4.9	47.3*	62.0*
COc1ccc(C)cc1NS(=O)(=O)c1ccc(NC(=O)CN(c2cc([N+](=O)[O-])ccc2C)S(C)(=O)=O)cc1	92.7*	70.3*	112.0*	6.3	20.3	0.8	63.3*	51.0*
NC(=O)c1ccc(NC(=O)CSc2nncn2-c2ccccc2)cc1	-5.4	-35.7	-0.8	-0.4	-1.0	-3.9	·	·
Brc1ccccc1-c1nnc2sc(-c3ccc4c(c3)OCCO4)nn12	52.2	51.0*	9.1	-1.1	7.9	-0.2	62.4*	61.0*
Cc1[nH]c2ccccc2c(=O)c1C(=O)/C=C/c1ccccc1	61.3	100.3*	25.0	11.5	6.5	0.7	99.6*	51.8*
COc1ccc(/C=N/n2c(=O)[nH]c3c([nH]c4ccc(Br)cc43)c2=O)cc1CN1CCOCC1	-15.8	36.7	6.6	-1.3	5.9	-3.1	·	·
SMILES	CSC inhib	Mdm2 MdmX PPI	Beta apoptosis	UPR CHOP act	SKKanGAS inh	UPR XBP1 act	Mdm2-MdmX conf	FLuc counter
O=C(CN1C(=O)c2cccc3cccc(c23)C1=O)N1CCN(c2ccccn2)CC1	-7.3	50.5*	-0.7	5.1	-3.8	18.7	-4.7	·
c1ccc(-c2nc(-c3ccccn3)no2)cc1	51.0	39.5	40.1	-7.7	-5.7	-9.3	·	·
CC1CC(C)CN(S(=O)(=O)c2ccc(NC(=O)c3ccc(=O)[nH]c3)cc2)C1 (stereo not drawn)	42.2	58.7*	19.1	2.2	·	-0.7	51.1*	73.7*
O=C(N/N=C\c1c(O)ccc2ccccc12)c1ccc(Cn2cccn2)o1	30.1	74.9*	79.0*	-1.1	108.2*	6.2	74.5*	24.8
Cc1cc(Cl)ccc1OCC(=O)NNC(=O)c1ccco1	7.5	-2.0	-5.9	3.5	-2.4	1.0	·	·
CCOC(=O)c1cc(-c2ccccc2)sc1NC(=O)COC(=O)c1cccc(S(N)(=O)=O)c1	14.6	74.1*	35.1	30.3	5.8	6.5	25.6	·
CCOC(=O)C1=C(C)NC(C)=C(C(=O)OCC)C1c1ccccc1/C=C/C(=O)OC(C)(C)C	98.6*	71.6*	39.0	6.8	38.0	39.0*	30.9	·
CC(C)c1ccc(CN2CCSCC2)cc1	11.6	-14.7	-4.9	3.1	-4.5	-3.2	·	·
CC(=O)Nc1sc2c(c1-c1nc3ccccc3s1)CN(C(C)C)CC2	·	98.7*	96.7*	4.4	·	-2.3	93.5*	56.6*
O=C(Nc1cccc(C(F)(F)F)c1)N(Cc1ccc(Cl)cc1)CC(O)C(F)(F)F (stereo not drawn)	54.9	66.9*	6.0	-0.5	7.8	0.9	4.4	·
O=C(C[C@H]1C[C@H](C(=O)N2CCOCC2)[C@@]2(CCC3CCCC3)c3[nH]c4ccc(Cl)cc4c3CCN2C1=O)NCCN1CCOCC1	·	37.4	·	2.8	·	4.8	·	·
CCCCN1C=CC(=C2C(=O)c3ccccc3C2=O)C=C1	68.0	83.9*	38.2	-10.1	25.6	-5.9	78.6*	52.7*
O=C(Cc1ccc(S(=O)(=O)N2CCOCC2)s1)N1CCN(S(=O)(=O)c2cccc([N+](=O)[O-])c2)CC1	-7.3	15.6	0.5	0.9	0.2	0.1	·	·
CCOC(=O)c1c2c(n(C)c1COC)C(=O)C(=O)c1ccc(Br)cc1-2	121.3*	99.3*	105.3*	-7.7	88.1*	-4.6	98.3*	4.2
